Only some compounds are listed: those with a hit (about 3.5% of all), similar ones and a draw of the others.
FXIIa inh 1536: blocks human coagulation factor XIIa protease activity | purified FXIIa, Boc-QGR-AMC fluorogenic substrate, 2 h | AID 800 | inhibition, % at 5 µM | P00748 | 220,000 compounds, 0.3% hits; in the data active means inhibition above about 40%
FXIa inh: factor XIa (human) inhibition; inhibition, % at 5 µM; 220,000 compounds, 0.14% hits; purified FXIa, Boc-Glu-Ala-Arg-AMC fluorogenic substrate; P03951;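 active means inhibition of at least 40%; inactive means inhibition below 40%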;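 further: fluorescence of freed AMC excited at 355 nm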
hK5 inh: kallikrein 5 (human) inhibition; Q9Y337; recombinant hK5, fluorogenic AMC substrate cleavage; AID 873; inhibition, % at 5 µM; 210,000 compounds, 0.59% hits;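 active means inhibition of 40% or more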
STAT3 activator: activators of IL-6 induced STAT3 signaling | 190,000 compounds, 0.91% hits | activation (% of control), % at 5.6 µM | AID 871 | U3A cells, IL-6 STAT3-luciferase reporter, luminescence; 100% = signal with IL-6 EC80 alone;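 active means activation above the screen-wide mean of compound activation plus 3 SD, cut at about 130% in these data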
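system = STAT3-luciferase reporter U3A cells | reagent = IL-6 stimulus at 33 ng/mL final | timing = 1 h compound pre-exposure, 6 h IL-6 stimulation, 37 °C | measured by = luminescence | evaluation = % activation versus median of IL-6-stimulated wells | control set = IL-6-only wells as 100% reference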
Thrombin inh: inhibitors of human thrombin. 220,000 compounds, 0.26% hits. inhibition, % at 5 µM. alpha-thrombin, Boc-VPR-AMC fluorogenic substrate cleavage. P00734;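 active means inhibition at or above 40%; inactive means inhibition below 40%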
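Test system: human alpha-thrombin; medium: pH 7.5 Tris-saline with Tween 20; times: reaction at room temperature; signal: AMC fluorescence at 355 nm excitation and 460 nm emission; also added: Boc-VPR-AMC substrate, 15 µM final; dosing: one concentration per compound, 5 µM, with 0.2% DMSO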
AHR activator: activators of human aryl hydrocarbon receptor; 320,000 compounds, 2.5% hits; activation, % at 5 µM; P35869; AHR-responsive luciferase reporter cells, luminescence; in the data active means activation above about 47%
Target sequence (P35869 whole entry, looked up): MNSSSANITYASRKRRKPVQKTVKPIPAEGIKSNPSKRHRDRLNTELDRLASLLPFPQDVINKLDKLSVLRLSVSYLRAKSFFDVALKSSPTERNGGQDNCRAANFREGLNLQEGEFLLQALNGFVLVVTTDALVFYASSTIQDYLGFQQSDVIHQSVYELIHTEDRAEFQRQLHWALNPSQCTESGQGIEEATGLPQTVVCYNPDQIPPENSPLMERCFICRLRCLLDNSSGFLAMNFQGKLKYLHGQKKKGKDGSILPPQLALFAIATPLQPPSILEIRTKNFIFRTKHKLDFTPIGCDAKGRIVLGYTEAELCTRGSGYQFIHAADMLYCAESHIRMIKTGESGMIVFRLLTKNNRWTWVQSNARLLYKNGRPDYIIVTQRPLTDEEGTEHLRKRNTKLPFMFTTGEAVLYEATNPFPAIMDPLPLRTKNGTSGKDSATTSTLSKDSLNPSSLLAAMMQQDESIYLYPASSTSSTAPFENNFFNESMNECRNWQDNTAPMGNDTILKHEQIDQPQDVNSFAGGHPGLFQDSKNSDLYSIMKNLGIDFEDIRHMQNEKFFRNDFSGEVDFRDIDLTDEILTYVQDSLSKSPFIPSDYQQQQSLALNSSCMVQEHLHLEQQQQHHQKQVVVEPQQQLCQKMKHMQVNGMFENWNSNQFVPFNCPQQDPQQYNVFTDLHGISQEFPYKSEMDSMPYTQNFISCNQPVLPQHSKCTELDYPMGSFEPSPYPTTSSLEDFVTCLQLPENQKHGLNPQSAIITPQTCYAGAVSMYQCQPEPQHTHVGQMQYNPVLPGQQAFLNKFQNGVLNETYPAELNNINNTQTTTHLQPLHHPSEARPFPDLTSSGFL
Hits are given with their value; . = inactive; / = not tested or not shown.

SMILES	FXIIa inh 1536	FXIa inh	hK5 inh	STAT3 activator	Thrombin inh	AHR activator
COCc1cc(C)nc2sc(C(=O)OC(C)C)c(N)c12	.	.	.	.	.	72
Cc1cccc2nc(=S)n(C(=O)c3ccco3)n12	.	.	.	133.7	.	.
Cc1ccc(/C=N\NC(=O)c2cncc(Br)c2)o1	.	.	.	.	.	63.6
CC(C)c1ccc(NC(=O)c2snc3ccc(Cl)cc23)cc1	.	.	.	.	.	54.6
Cc1ccc(-c2nn3c(C)nnc3s2)cc1NC(=O)c1cccs1	.	.	.	.	.	.
O=C(COC(=O)/C=C/c1ccccc1[N+](=O)[O-])NCC1CCCO1 (stereo unspecified)	.	.	.	.	.	.
COc1ccc(NS(=O)(=O)c2cc(NC(=O)/C=C/c3ccccc3OC)ccc2N2CCCCC2)cc1	.	.	.	.	.	.
c1ccc([C@H]2CN3C(=N2)Sc2ccccc23)cc1	/	/	/	/	/	72
Cc1c(C(=O)N(C)C(C)c2ccccn2)oc2c(F)cccc12 (stereo unspecified)	/	/	/	/	/	53.6
O=C(/C(=C(\[O-])c1ccccc1)[n+]1ccc2ccccc2c1)c1ccc([N+](=O)[O-])cc1	.	.	.	.	.	.
c1cncc(-c2noc(-c3ccc4ccccc4c3)n2)c1	/	/	/	/	/	.
C=CCc1cccc(/C=N/NC(=O)CNc2ccccc2OC)c1O	.	.	.	.	.	61.2
O=C(O)c1ccc(/C=N/n2cc(-c3ccccc3)[nH]c2=S)cc1	.	.	.	/	.	.
COc1ccc(OC)c(NC(=O)c2cnn(-c3ccccc3)c2C)c1	/	/	/	/	/	76
Oc1[nH]c2ccccc2c1C1=NCCCCC1	.	.	/	.	.	62.2
S=c1[nH]nc(-c2cccc(Cl)c2)n1/N=C/c1ccc(-c2ccccc2Br)o1	.	.	.	/	.	.
O=C(Nc1cc(C(F)(F)F)ccc1-n1cncn1)c1ccc([N+](=O)[O-])o1	/	/	/	/	/	.
COc1ccc(OC)c2sc(NNC(=O)C3COc4ccccc4O3)nc12 (stereo unspecified)	.	.	.	.	.	57.4
Oc1ccc(Cl)cc1CNc1cnc2ccccc2c1	/	/	/	/	/	.
C=CCOc1c(Br)cc(/C=N/n2c(CC)n[nH]c2=S)cc1Br	.	.	.	.	.	67.9
Clc1ccc(Br)cc1-c1nc(-c2cccnc2)no1	/	/	/	141	/	/
C=CC[C@@H](CC(=O)OC(C)(C)C)C(=O)OC[C@H]1CCCN1C(=O)[C@@H](CC=C)CC(=O)N(CCO)Cc1ccccc1	/	/	/	/	/	.
COc1ccc(-c2oc3ccccc3c2C#Cc2cncn2C)cc1	/	/	/	/	/	49
O=c1/c(=C/c2ccc(O)c([N+](=O)[O-])c2)sc2nc3ccccc3n12	.	.	.	.	.	/
O=C(Nc1cccc(-n2cnnn2)c1)c1ccc(C(F)(F)F)cc1	/	/	/	/	/	69
SMILES	FXIIa inh 1536	FXIa inh	hK5 inh	STAT3 activator	Thrombin inh	AHR activator
C=CCn1c(-c2cc(OC)cc(OC)c2)n[nH]c1=S	.	.	.	.	.	.
O=C(N/N=C\c1ccc(F)cc1)c1csnn1	.	.	.	.	.	.
CSc1ccc(/C=C/c2ccc3cccc(O)c3n2)cc1	.	.	.	.	.	.
CC(C)n1cc(/C=C2/NC(=O)NC2=O)c2ccccc21	.	.	.	.	.	74.4
O=C1CCC/C=C/C[C@H](CC(=O)N(CCO)Cc2ccccc2)C(=O)N[C@@H](Cc2ccccc2)CO1	/	/	/	/	/	.
CCn1c(SCC(=O)Nc2nncs2)nnc1C(C)NC(=O)c1ccccc1Br (stereo unspecified)	/	/	/	/	/	.
NC(=O)c1cc2ccccc2o/c1=N/NC(=O)c1ccccc1	/	/	/	/	/	51
Cc1ccc(-n2c(C)cc(C(=O)CSc3nncs3)c2C)cc1	.	.	.	.	55.5	.
CCOC(=O)C(C)n1cnc2sc3c(c2c1=O)CCC3 (stereo unspecified)	.	.	40	.	.	.
Nc1nc(NCc2ccco2)nc(Nc2ccc(F)cc2)c1[N+](=O)[O-]	.	.	.	/	.	113
O=C(CCc1ccccc1)NNC(=S)NC(=O)c1ccc(Cl)cc1	.	.	.	.	.	.
O=C(CC12CC3CC(CC(C3)C1)C2)Nc1nncs1	/	/	/	/	/	.
O=C(CN1CCN(C(=O)N2CCOCC2)CC1)Nc1cc(Cl)ccc1Cl	/	/	/	/	/	.
Cc1nn(-c2cccc(Cl)c2)c(Cl)c1/C=N/NC(=O)c1cccnc1	.	.	.	.	.	77.8
COc1ccc(NC(=O)Nc2cnccn2)cc1OC	/	/	/	/	/	.
CN(C)c1ccc(C2C3CCCc4ccccc4C3=NN2C)cc1 (stereo unspecified)	.	.	.	/	.	60.6
Cc1ccc2nc(/C=C/c3cccc(F)c3)ccc2c1	.	.	.	.	.	48
CC1CC1C(=O)Nc1nc(-c2cccs2)c(-c2cccs2)s1 (stereo unspecified)	.	.	.	.	.	78
Cc1ccc(/C=N/N2CCN(Cc3ccc(Cl)cc3)CC2)o1	.	.	.	.	.	.
NC(=O)c1oc2ccccc2c1NC(=O)c1ccccc1	.	.	.	.	.	68.8
NS(=O)(=O)c1ccc(N2CCN(C(=O)c3ccco3)CC2)nc1	/	/	/	/	/	.
COc1ccc(-c2ccc3c(N)c(C(=O)c4cccc(OC)c4)sc3n2)cc1	.	.	.	.	.	77
Cc1nnc(SCC(=O)Nc2cc(-c3cc(C)c(C)cc3C)nn2-c2ccccc2)s1	.	.	.	.	.	104
Cc1cc(-c2ccccc2)nc2oc(C(=O)NN)c(N)c12	.	.	.	/	.	.
CCCCNc1nnc(SCC(=O)c2c[nH]c3ccccc23)s1	.	.	.	.	.	57
SMILES	FXIIa inh 1536	FXIa inh	hK5 inh	STAT3 activator	Thrombin inh	AHR activator
COc1ccc(/C=N/NC(=O)c2cccs2)c2ccccc12	/	/	/	/	/	52.7
COc1cc2ccccc2cc1C(=O)NCc1ccncc1	/	/	/	/	/	50
CC(CN1C(C)CCCC1C)OC(=O)c1ccccc1Cl (stereo unspecified)	.	.	.	.	.	.
CCS(=O)(=O)Nc1ccc(-c2nc3cccnc3s2)cc1	.	.	.	/	.	66
Cn1ncc(Cl)c1C(=O)Nc1cc(C(F)(F)F)ccc1F	.	.	.	.	.	77.8
CCN1CCN(C(=O)C(C)Nc2ccc(OC)cc2OC)CC1 (stereo unspecified)	.	.	.	.	.	.
Cc1csc(NC(=O)c2cnc3ccccc3n2)n1	/	/	/	/	/	57
O=C(CN1C(=O)/C(=C/c2cccc(Br)c2)SC1=S)N1CCCC1	.	.	.	.	.	.
CC(=O)c1cccc(NC(=O)C2C3C=CC(C4CC34)C2C(=O)O)c1 (stereo unspecified)	.	.	.	.	.	.
CCOc1nc(NCCN2CCOCC2)nc(Nc2ccc([N+](=O)[O-])cc2)n1	.	.	.	.	.	.
